Activity calls are given as the source filed them.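 Rule for the calls, unless noted: active = viability at or below 10% of carrier control in both of two separate runs; inconclusive = viability at or below 10% in only one of the two runs; inactive = the rest.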

Test [1] in a line: reduced viability of SK-BR-3 breast cancer cells – cell-based, 24 h, human, pilot screen (AID 572).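 Note: compound exposure lasted between 18 and 24 h rather than exactly 24 h; 100% = carrier-treated control wells.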 Particulars: SK-BR-3 viability, CellTiter-Glo luminescence, at 10 µM, stronger effect = lower value.
Test [2] is described as follows: HUVEC growth inhibition – cell-based, human, primary screen (AID 575;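 active = viability at or below 30% in both replicate assays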;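 note: 100% = median of untreated cell wells with 0.1% DMSO on each plate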). Particulars: HUVEC proliferation, CellTiter-Glo luminescence, 72 h; at 10 µM; stronger effect = lower value. In outline:
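Test system: primary human umbilical vein endothelial cells; medium: endothelial basal medium with 2% FBS plus growth supplements; dosing: 10 µM compound only; times: 72 h treatment at 37 °C; signal: CTG luminescence; read-out: % viability relative to median vehicle-well signal on each plate; control set: vehicle and MePR control wells; plate: 384-well, collagen-coated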

The nature of test [3]: H69AR cell proliferation blockers – human, duplicate replicates, primary screen (AID 580;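 active = viability at or under a set limit in both replicates, limit being median viability minus 3 SD, cut at about 48% in these data, passing the limit was not always enough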;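 note: 100% = mean luminescence of untreated wells and 0% = no signal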). Particulars: H69AR lung tumor cells viability, ATP luminescence, 72 h; at 10 µM; stronger effect = lower value.
The nature of test [4]: MRP1 drug-resistance reversers in H69AR cells – cell-based, doxorubicin co-treatment, pilot screen (AID 601;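 active = viability loss from added drug above about 55%, and viability with drug at most 40%, in both replicates, limit read from the data, passing the limit was not always enough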). As to conditions: CellTiter-Glo, 72 h, at 10 µM; for differential viability (reversal): stronger effect = higher value.
Test [5] can be described thus: yeast transport mutant growth inhibition pilot in 384-well plates, post-Golgi transport modulator project (AID 636; in the data active = inhibition above about 31%). Particulars: absorbance 615 nm, about 18 h, stronger effect = higher value.
A short description of test [6]: growth suppression of yeast trafficking mutant, preliminary HTS, modulators of trafficking downstream of Golgi apparatus project, 1536-format plate, OD 615 nm (AID 637; in the data active = inhibition above about 30%). As to conditions: yeast transport mutant growth, absorbance 615 nm, 18 h; stronger effect = higher value.
Setting [7] is: H69AR cells + 2 uM doxorubicin, measured here: viability with 2 uM doxorubicin, stronger effect = lower value.
The mark [8] stands for this setting: H69AR cells, compound alone cytotoxicity.

For `Cc1ccc(-c2ccc(=O)n(CC(=O)NCCCN3CCCCC3C)n2)cc1` (stereo not drawn), the viability in test [1] is 97% (inactive); in test [2] it was 99% (inactive); in test [3], 91.9% (inactive); in test [4] (setting [7]), 95.4%; in test [4] (setting [8]) it was 91.9%. Also, in test [4] (H69AR cells + 2 uM doxorubicin), the differential viability (reversal) is -3.54% (inactive). Moreover, the inhibition in test [5] was -0.39% (inactive); in test [6], -6.56% (inactive).
As to `NS(=O)(=O)c1ccc(CCNC(=O)c2cccnc2)cc1`, the viability in test [1] was 126% (inactive); in test [2], 92.3% (inactive); in test [3] it was 97.2% (inactive); in test [4] (setting [7]) it was 93.4%; in test [4] (setting [8]) it was 97.2%. For the same compound, the differential viability (reversal) in test [4] (H69AR cells + 2 uM doxorubicin) is 3.81% (inactive). The inhibition in test [5] was -4.46% (inactive); in test [6] it was -0.91% (inactive).
With `CCOC(=O)CSC1=C(C#N)C(c2ccc3c(c2)OCO3)CC(=O)N1` (stereo not drawn), the viability in test [1] is 90% (inactive); in test [2], 73.1% (inactive); in test [3], 13.1% (active); in test [4] (setting [7]), 65.5%; in test [4] (setting [8]), 13.1%. Further, the differential viability (reversal) in test [4] (H69AR cells + 2 uM doxorubicin) was -52.4% (inactive). Moreover, the inhibition in test [5] is -5.41% (inactive); in test [6] it was -2.36% (inactive).
In the case of `Cc1c(C(=O)NCc2ccoc2)oc2ccc3c(c12)C(=O)CC(C)(C)O3`, the viability in test [1] is 129% (inactive); in test [2] it was 75.1% (inactive); in test [3], 76.2% (inactive); in test [4] (setting [7]), 78.9%; in test [4] (setting [8]) it was 76.2%. Moreover, in test [4] (H69AR cells + 2 uM doxorubicin), the differential viability (reversal) is -2.74% (inactive). For the same compound, the values for the inhibition in test [5] and in test [6] were -0.52% (inactive) and 3.77% (inactive), respectively.
For the compound `CCCC(CCC)C(=O)NCCN1CCOCC1`, the viability in test [1] is 118% (inactive); in test [2], 85% (inactive); in test [3] it was 96.8% (inactive); in test [4] (setting [7]) it was 86.6%; in test [4] (setting [8]) it was 96.8%. In test [4] (H69AR cells + 2 uM doxorubicin), the differential viability (reversal) was 10.2% (inactive). Moreover, the inhibition in test [5] was -2.34% (inactive); in test [6], 4.92% (inactive).
For `CC(C)CNS(=O)(=O)c1ccc(CCC(=O)NCc2ccco2)cc1`, the viability in test [1] was 113% (inactive); in test [2], 88.6% (inactive); in test [3] it was 84.5% (inactive); in test [4] (setting [7]), 87.7%; in test [4] (setting [8]), 84.5%. In test [4] (H69AR cells + 2 uM doxorubicin), the differential viability (reversal) is -3.21% (inactive). In addition, the inhibition is -4.93% (inactive) in test [5] and 1.29% (inactive) in test [6].
On to `CCc1nc(SCc2cc(Cl)ccc2OC)n[nH]1`, for which the viability in test [1] is 99% (inactive); in test [2], 94.2% (inactive); in test [3], 94.7% (inactive); in test [4] (setting [7]), 106%; in test [4] (setting [8]), 94.7%. Besides, the differential viability (reversal) in test [4] (H69AR cells + 2 uM doxorubicin) was -11.5% (inactive). Also, the inhibition was -0.68% (inactive) in test [5] and -6.55% (inactive) in test [6].
Take `CSc1c(C#N)c(N)c(C#N)c2c1COC(C)(C)C2`: the viability was 94% (inactive) in test [1]; 90.1% (inactive) in test [2]; 88% (inactive) in test [3]; 89.1% in test [4] (setting [7]); 88% in test [4] (setting [8]). For the same compound, in test [4] (H69AR cells + 2 uM doxorubicin), the differential viability (reversal) is -1.11% (inactive). Moreover, the inhibition was -11.1% (inactive) in test [5] and 2.1% (inactive) in test [6].
`COc1nc(C)ccc1-c1noc(-c2ccncc2)n1`: the viability is 101% (inactive) in test [1]; 86.5% (inactive) in test [2]; 95.1% (inactive) in test [3]; 83.6% in test [4] (setting [7]); 95.1% in test [4] (setting [8]). In addition, the differential viability (reversal) in test [4] (H69AR cells + 2 uM doxorubicin) is 11.4% (inactive). The inhibition was -8.22% (inactive) in test [5] and 1.45% (inactive) in test [6].
For the compound `COCCNC(=O)C(c1cccs1)N(C(=O)Cn1nnc2ccccc21)c1ccccc1` (stereo not drawn), the viability in test [1] is 97% (inactive); in test [2] it was 107% (inactive); in test [3], 97.2% (inactive); in test [4] (setting [7]), 94%; in test [4] (setting [8]) it was 97.2%. Further, in test [4] (H69AR cells + 2 uM doxorubicin), the differential viability (reversal) was 3.17% (inactive). The inhibition in test [5] was -2.34% (inactive); in test [6] it was -5.9% (inactive).
In the case of `CN1C(=O)c2oc3ccccc3c(=O)c2C1c1ccccn1` (stereo not drawn), the viability was 105% (inactive) in test [1]; 87% (inactive) in test [2]; 106% (inactive) in test [3]; 94.8% in test [4] (setting [7]); 106% in test [4] (setting [8]). Besides, in test [4] (H69AR cells + 2 uM doxorubicin), the differential viability (reversal) was 11% (inactive). Moreover, the values for the inhibition in test [5] and in test [6] were -6.58% (inactive) and -1.09% (inactive), respectively.

(Values after PubChem BioAssay.)
